The target in series [1] is T1, Protein disulfide-isomerase (Homo sapiens, UniProt P07237). The experiment in a line: Inhibition of recombinant human wild-type N-terminal His-tagged PDIA1 expressed in Escherichia coli strain BL21(DE3) at 10 to 40 uM using bovine insulin as substrate preincubated for 1 hr followed by substrate addition. Particulars: dose microM 10-40, time 1.0 hrs.
Target sequence in this assay (P07237 18-508 limits assumed): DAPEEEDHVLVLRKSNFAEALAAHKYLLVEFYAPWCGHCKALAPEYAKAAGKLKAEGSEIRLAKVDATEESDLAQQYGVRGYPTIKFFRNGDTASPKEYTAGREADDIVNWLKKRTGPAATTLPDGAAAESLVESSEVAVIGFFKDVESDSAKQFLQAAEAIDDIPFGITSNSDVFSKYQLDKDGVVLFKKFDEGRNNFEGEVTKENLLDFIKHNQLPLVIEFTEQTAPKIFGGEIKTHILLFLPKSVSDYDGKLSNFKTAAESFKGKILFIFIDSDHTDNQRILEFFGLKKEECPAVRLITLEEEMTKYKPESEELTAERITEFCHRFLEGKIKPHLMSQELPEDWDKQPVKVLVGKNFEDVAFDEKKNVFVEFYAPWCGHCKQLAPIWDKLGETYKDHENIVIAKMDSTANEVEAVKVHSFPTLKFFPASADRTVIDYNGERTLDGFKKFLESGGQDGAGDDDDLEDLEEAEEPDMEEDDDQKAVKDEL
Series [2] concerns the target T2, Albumin (Bos taurus, UniProt P02769). Put plainly: Binding affinity to fetal bovine serum albumin at 20 uM measured after overnight incubation in presence of cell free DMEM medium by gel based assay. The format is ADME. Conditions: cattle.
For series [3], the target named is T2, Albumin. Put plainly: Binding affinity to fetal bovine serum albumin at 40 uM measured after 24 hrs in presence of human U-87 MG cells by Western blot analysis. Conditions: cattle. The format is ADME, cell-free.
For series [4], the target named is T1, Protein disulfide-isomerase. Put plainly: Binding affinity to PDIA1 in human U-87 MG cells at 40 uM measured after 24 hrs in presence of fetal bovine serum by Western blot analysis. The format is cell-based. On the technique in general: A western blot detects proteins with antibodies after separation by electrophoresis.
Target sequence in this assay (P07237 18-508 limits assumed): as above
For series [5] the target is unchanged. The experiment in a line: Binding affinity to PDIA1 in human U-87 MG cells at 10 uM measured after 24 hrs in absence of fetal bovine serum by coomassie staining GFP channel based assay. The series is classed as cell-based.
Target sequence in this assay (P07237 18-508 limits assumed): as above
The target is the same in series [6]. Put plainly: Binding affinity to recombinant human wild-type N-terminal His-tagged PDIA1 expressed in Escherichia coli strain BL21(DE3) at 20 uM measured after 24 hrs in presence of BSA by SDS PAGE analysis.
Target sequence in this assay (P07237 18-508 limits assumed): as above
A short description of series [7]: Drug uptake in human A 172 cell cytoplasm at 10 uM measured after 24 hrs by PDI antibody/DAPI staining based confocal microscopic analysis. The format is ADME, subcellular. Conditions: a 172, 24 h.
The nature of series [8]: Drug uptake in human A 172 cell endoplasmic reticulum at 10 uM measured after 24 hrs by PDI antibody/DAPI staining based confocal microscopic analysis. The series is classed as ADME, subcellular. Particulars: a 172, 24 h.
Series [9] in a line: Drug uptake in human A 172 cell nucleus at 10 uM measured after 24 hrs by PDI antibody/DAPI staining based confocal microscopic analysis. The format is ADME, subcellular. Particulars: a 172, 24 h.
Series [10] has as its target T1, Protein disulfide-isomerase. Put plainly: Inhibition of recombinant human wild-type N-terminal His-tagged PDIA1 expressed in Escherichia coli strain BL21(DE3) using bovine insulin as substrate preincubated for 1 hr followed by substrate addition. In short, it runs like this:
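IC50 from dose-response curves; PDI reductase assay for enzyme, MTT in U-87 MG cells for cytotoxicity; mean ± SD of at least three independent experiments.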
Target sequence in this assay (P07237 whole entry): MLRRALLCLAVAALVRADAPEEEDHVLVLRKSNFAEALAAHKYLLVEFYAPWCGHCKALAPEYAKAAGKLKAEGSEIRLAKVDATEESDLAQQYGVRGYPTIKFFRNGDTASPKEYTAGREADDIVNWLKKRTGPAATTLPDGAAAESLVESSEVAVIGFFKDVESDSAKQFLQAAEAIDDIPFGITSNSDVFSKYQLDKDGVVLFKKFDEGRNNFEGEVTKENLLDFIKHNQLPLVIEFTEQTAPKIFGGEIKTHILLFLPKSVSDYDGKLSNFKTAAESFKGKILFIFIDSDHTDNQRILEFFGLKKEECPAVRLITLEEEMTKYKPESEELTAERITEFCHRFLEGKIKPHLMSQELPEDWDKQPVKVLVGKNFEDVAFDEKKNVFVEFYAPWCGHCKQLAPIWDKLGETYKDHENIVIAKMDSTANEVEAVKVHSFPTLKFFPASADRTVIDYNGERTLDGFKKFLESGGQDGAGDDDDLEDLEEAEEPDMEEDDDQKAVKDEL

Series [11] shares this target. Put plainly: Binding affinity to PDIA1 in human U-87 MG cells at 5 uM measured after 24 hrs in presence of DTT by coomassie staining GFP channel based Western blot assay. The format is cell-based.
Target sequence in this assay (P07237 18-508 limits assumed): as the sequence (P07237 18-508 limits assumed) above
Series [12] shares this target. The experiment in a line: Binding affinity to PDIA1 in human U-87 MG cell lysates at 5 uM measured after 24 hrs by PAGE analysis. The series is classed as subcellular.
Target sequence in this assay (P07237 18-508 limits assumed): as above
Series [13] concerns the target T2, Albumin. Put plainly: Binding affinity to BSA at 100 uM measured after overnight incubation by coomassie staining GFP channel based Western blot assay. The series is classed as ADME, cell-free. Particulars: cattle, serum.
Series [14] has as its system U-87MG ATCC. Put plainly: Upregulation of CALR gene expression in human U-87 MG cells at 20 uM incubated for 4 hrs followed by Bru addition during last 30 mins of incubation by Trizol reagent based gene sequencing analysis. The format is functional, cell-based.
Series [15] has as its system U-87MG ATCC. The experiment in a line: Upregulation of HSPA5 gene expression in human U-87 MG cells at 20 uM incubated for 4 hrs followed by Bru addition during last 30 mins of incubation by Trizol reagent based gene sequencing analysis. The format is functional, cell-based.
For series [16], the system named is U-87MG ATCC. Put plainly: Upregulation of MYZAP gene expression in human U-87 MG cells at 20 uM incubated for 4 hrs followed by Bru addition during last 30 mins of incubation by Trizol reagent based gene sequencing analysis. The series is classed as functional, cell-based.
In series [17] the test system is U-87MG ATCC. Put plainly: Upregulation of NQO1 gene expression in human U-87 MG cells at 20 uM incubated for 4 hrs followed by Bru addition during last 30 mins of incubation by Trizol reagent based gene sequencing analysis. The series is classed as functional, cell-based.
Series [18] concerns U-87MG ATCC. Put plainly: Upregulation of SLC7A11 gene expression in human U-87 MG cells at 20 uM incubated for 4 hrs followed by Bru addition during last 30 mins of incubation by Trizol reagent based gene sequencing analysis. The series is classed as functional, cell-based.
Series [19] is described as follows: Effect on total CALR expression in human U-87 MG cells at 20 uM measured after 12 to 48 hrs by Western blot analysis. Conditions: u-87mg atcc, time 12-48 hrs. The format is ADME, cell-based.

Activity calls are given as the source filed them. The calls are words filed in the database; no cut-off is given here.

T2 sequence (P02769 whole entry): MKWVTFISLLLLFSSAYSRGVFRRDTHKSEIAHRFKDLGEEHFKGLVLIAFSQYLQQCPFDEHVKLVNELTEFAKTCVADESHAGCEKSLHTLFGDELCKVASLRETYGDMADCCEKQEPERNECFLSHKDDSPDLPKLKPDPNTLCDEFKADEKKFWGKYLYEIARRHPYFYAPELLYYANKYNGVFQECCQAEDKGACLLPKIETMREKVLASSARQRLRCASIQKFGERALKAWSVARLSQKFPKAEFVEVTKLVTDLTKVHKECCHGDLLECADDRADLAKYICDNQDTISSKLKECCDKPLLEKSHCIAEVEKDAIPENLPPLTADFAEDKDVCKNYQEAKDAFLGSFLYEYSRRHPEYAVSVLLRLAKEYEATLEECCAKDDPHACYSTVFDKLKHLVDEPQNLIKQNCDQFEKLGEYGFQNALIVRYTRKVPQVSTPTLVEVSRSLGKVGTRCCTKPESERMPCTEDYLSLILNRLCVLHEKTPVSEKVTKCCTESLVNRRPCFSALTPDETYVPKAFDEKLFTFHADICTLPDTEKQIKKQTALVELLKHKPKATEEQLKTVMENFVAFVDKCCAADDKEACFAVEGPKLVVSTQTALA

On to `CC1=CC(C)=[N+]2C1=C(c1ccc(NC(=O)c3ccc(C(c4cc5c(cc4O)OCO5)N4CCCCC4)cc3)cc1)c1c(C)cc(C)n1[B-]2(F)F` (stereo not given), for which the inhibition entry in [1] was “inactive”. In addition, the outcome on Albumin [2] and on Albumin [3] was Active. Further, the result in [4] and in series [5] was inactive. Moreover, in series [6], the result was Active. Also, the Drug uptake entry in [7], in series [8] and in [9] was “Active” in each case.

As to `CC1=CC(C)=[N+]2C1=C(c1ccc(C(=O)NCCNC(=O)c3ccc(C(c4cc5c(cc4O)OCO5)N4CCCCC4)cc3)cc1)c1c(C)cc(C)n1[B-]2(F)F` (stereo not given), the IC50 – broadly, the midpoint of a concentration-inhibition curve – in series [10] was found to be 1.37 µM. Moreover, the Activity result is “Active” at Albumin [2] and “Not Active” at Albumin [13]. The outcome in series [11] was inactive. The result in [12] and in [6] was Active. In addition, the Drug uptake entry in [7], in [8] and in series [9] was “Active” each time.

On to `Oc1c(C(c2ccncc2)N2CCCCC2)ccc2ccoc12` (stereo not given), for which the IC50 in series [10] was less than 0.2 µM. Moreover, the result in the series on U-87MG ATCC [14], with U-87MG ATCC [15], with U-87MG ATCC [16], in the series on U-87MG ATCC [17] and with U-87MG ATCC [18] was Active. For the same compound, in series [19], the Activity result was “Non-Toxic”.

These data come from ChEMBL document CHEMBL4725388, “Characterization of Aminobenzylphenols as Protein Disulfide Isomerase Inhibitors in Glioblastoma Cell Lines” (J Med Chem, 2020).
